Experiment [1] relates to myocardial infarction (MI) mouse model. The experiment can be described thus: Myocardial infarction. It is filed as in vivo, Male C57BL/6J mice. The conditions noted are these: MI mice; daily oral gavage 28 days; SNT-5382 14 mg/kg, losartan 15 mg/kg. An outline of the steps: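 Male C57BL/6J mice, 10–11 weeks, were anaesthetised with ketamine 100 mg/kg and xylazine 10 mg/kg under ventilation. The left coronary artery was permanently ligated; shams had no occlusion. Mice with fractional shortening of 10–40% at 24 h were included. Daily oral gavage for 4 weeks: test compound 14 mg/kg (free base), losartan 15 mg/kg or water vehicle; blinded.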

Experiment [2] relates to bone marrow collagen fibrosis. The conditions noted are these: myelofibrosis patients treated for 9 months; cited from earlier work.
The test system of another experiment is LOXL2. The conditions noted are these: cited from earlier work.

In the case of `CCCCc1nc(Cl)c(CO)n1Cc1ccc(-c2ccccc2-c2nn[nH]n2)cc1` [losartan, Losartan], the “hypertrophy: left ventricular end-systolic diameter (LVESD)” value in experiment [1] is reported as “no significant effect”. With `NCc1cc(Oc2cccc(C(=O)N3C[C@@H](O)[C@H](F)C3)c2)nc(C(F)(F)F)c1` [GB2064], the “patients with reduced bone marrow collagen fibrosis grade” value in experiment [2] is given as 60%.

B1: simtuzumab: an allosteric LOXL2 selective antibody (antibody, chains of the INN, looked up, V domains shown)
VH: QVQLVQSGAEVKKPGASVKVSCKASGYAFTYYLIEWVRQAPGQGLEWIGVINPGSGGTNYNEKFKGRATITADKSTSTAYMELSSLRSEDTAVYFCARNWMNFDYWGQGTTVTVSS
VL: DIVMTQTPLSLSVTPGQPASISCRSSKSLLHSNGNTYLYWFLQKPGQSPQFLIYRMSNLASGVPDRFSGSGSGTDFTLKISRVEAEDVGVYYCMQHLEYPYTFGGGTKVEIK
With B1, the “inhibition of LOXL2 enzymatic activity” value with LOXL2 is given as “did not inhibit the enzymatic activity of LOXL2”.

These data come from publication PMC12217349 (Scientific Reports, 2025).
